Data taken from ChEMBL document CHEMBL4049390, “Combination of amino acid/dipeptide with ligustrazine-betulinic acid as antitumor agents” (Eur J Med Chem, 2017).

Tests used:
HT-29 = assay: Antiproliferative activity against human HT-29 cells after 72 hrs by MTT assay; format: functional, cell-based; conditions: HT-29, 72 h
Method in brief: (§1)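 MTT assay. Log-phase cells were seeded at 3×10^3 cells/well and left overnight, then exposed to serial dilutions of compound (DMSO solutions) for 72 h in RPMI 1640 with 10% heat-inactivated FBS at 37 °C, 5% CO2. MTT (5 mg/mL, 20 µL) was added for 4 h at 37 °C and the formazan dissolved in DMSO. A490 was read. % inhibition = (1 − sample OD/control OD)×100; IC50 is the 50% growth-inhibition concentration. Triplicates, n = 3 independent experiments.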

[1] = Therapeutic index, ratio of IC50 for MDCK cells to IC50 for human BGC823 cells
Method in brief: (§2)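 Ratios were calculated from MTT IC50 values (72 h exposure, A490 read-out, n = 3). Potency index = cisplatin IC50 / compound IC50. Therapeutic index = MDCK IC50 / tumour-line IC50.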

HeLa [2] = assay: Therapeutic index, ratio of IC50 for MDCK cells to IC50 for human HeLa cells; method in brief: as §2
HeLa [3] = assay: Antiproliferative activity against human HeLa cells after 72 hrs by MTT assay; format: functional, cell-based; method in brief: as §1
BGC-823 = assay: Antiproliferative activity against human BGC823 cells after 72 hrs by MTT assay; format: functional, cell-based; conditions: BGC-823, 72 h; method in brief: as §1
MDCK = assay: Antiproliferative activity against MDCK cells after 72 hrs by MTT assay; format: cell-based; conditions: Canis lupus familiaris; method in brief: as §1
A549 = assay: Antiproliferative activity against human A549 cells after 72 hrs by MTT assay; format: functional, cell-based; conditions: A549, 72 h; method in brief: as §1
HepG2 = assay: Antiproliferative activity against human HepG2 cells after 72 hrs by MTT assay; format: functional, cell-based; conditions: HepG2, 72 h; method in brief: as §1
[4] = Therapeutic index, ratio of IC50 for MDCK cells to IC50 for human A549 cells; method in brief: as §2
[5] = Therapeutic index, ratio of IC50 for MDCK cells to IC50 for human HepG2 cells; method in brief: as §2
[6] = Therapeutic index, ratio of IC50 for MDCK cells to IC50 for human HT-29 cells; method in brief: as §2

| Structure (SMILES) | IC50 (HT-29) [µM] | Ratio IC50 [1] | Ratio IC50 (HeLa [2]) | IC50 (HeLa [3]) [µM] | IC50 (BGC-823) [µM] | IC50 (MDCK) [µM] | IC50 (A549) [µM] | IC50 (HepG2) [µM] | Ratio IC50 [4] | Ratio IC50 [5] | Ratio IC50 [6] |
| --- | --- | --- | --- | --- | --- | --- | --- | --- | --- | --- | --- |
| C=C(C)[C@@H]1CC[C@]2(C(=O)OCc3nc(C)c(C)nc3C)CC[C@]3(C)[C@H](CC[C@@H]4[C@@]5(C)CC[C@H](OC(=O)[C@@H](N)CCCCN)C(C)(C)[C@@H]5CC[C@]43C)[C@@H]12 | 2.64 | >10 | >10 | 2.62 | 2.16 | > 40 | 1.26 | 2.39 | >10 | >10 | >10 |
| C=C(C)[C@@H]1CC[C@]2(C(=O)OCc3nc(C)c(C)nc3C)CC[C@]3(C)[C@H](CC[C@@H]4[C@@]5(C)CC[C@H](OC(=O)[C@H](C)NC(=O)CN)C(C)(C)[C@@H]5CC[C@]43C)[C@@H]12 | 4.38 | >10 | >10 | 5.57 | 1.49 | > 40 | 2.45 | 2.17 | >10 | >10 | >10 |
| C=C(C)[C@@H]1CC[C@]2(C(=O)OCc3nc(C)c(C)nc3C)CC[C@]3(C)[C@H](CC[C@@H]4[C@@]5(C)CC[C@H](OC(=O)[C@H](C)NC(=O)[C@@H]6CCCN6)C(C)(C)[C@@H]5CC[C@]43C)[C@@H]12 | 3.56 | >10 | >10 | 2.33 | 2.52 | > 40 | 4.08 | 3.39 | >10 | >10 | >10 |
